Reference: ChEMBL document CHEMBL1124707, “N-phenyl-N'-pyridinylureas as anticonvulsant agents” (1990)

Assays:
[1] = organism: Mus musculus; format: functional
[2] = organism: Mus musculus; assay: animal or person; format: functional; details: 0.5 h, read-out: MED
[3] = organism: Mus musculus; assay: Protective activity against Maximal Electroshock seizures(MES) at 60 min was determined; format: functional; details: 1 h
[4] = tested on: Mus musculus; assay: The compound was tested for Ataxia(ATAX) by the inverted screen test, after intraperitoneal administration at 120 min; format: functional; details: ip, 2 h
[5] = tested on: Mus musculus; assay: The compound was tested for Ataxia(ATAX) by the inverted screen test after (ip) administration at 120 min; format: functional; details: 2 h
[6] = organism: Mus musculus; assay: Protective activity against Maximal Electroshock seizures(MES) in mice was determined at 90 min; format: functional; details: 1.5 h
[7] = organism: Rattus norvegicus; assay: Protective activity was determined against Maximal Electroshock seizures(MES) in rat at 60 min; format: functional; details: 1 h
In short: (§1)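 Rats were dosed orally and tested against maximal electroshock, with the test time after dosing given per line. Doses were calculated as free base. ED50 is reported with 95% confidence interval.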

[8] = tested on: Mus musculus; assay: The compound was tested for Ataxia(ATAX) by the inverted screen test, after intraperitoneal administration at 120 min in mice; format: functional; details: ip, 2 h
[9] = tested on: Rattus norvegicus; assay: The compound was tested for Ataxia(ATAX) by the inverted screen test, after oral administration in rat at 240 min; details: 4 h
[10] = tested on: Mus musculus; assay: The compound was tested for Ataxia(ATAX) by the inverted screen test, after oral administration in mouse at 60 min; format: functional; details: 1 h
In short: (§2)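 Mice were dosed orally, with doses calculated as free base. They were placed on an inverted square of wire mesh, and falling off was scored as impairment. Ten mice per dose were tested at the stated time, giving an ED50 with 95% confidence interval.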

[11] = organism: Mus musculus; assay: Protective activity was determined against Maximal Electroshock seizures(MES) in mouse at 30 min; format: functional; details: 0.5 h
In short: (§3)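 Male Swiss-Webster mice (25–32 g, fed) were dosed orally, with the compound in water or in a 0.2% (hydroxymethyl)cellulose suspension and doses calculated as free base. Absence of tonic hind-limb extension counted as protection. Ten mice per dose were used, giving an ED50 with 95% confidence interval.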

[12] = organism: Mus musculus; assay: The compound was tested for protective activity against Maximal Electroshock seizures(MES) at 60 min in mice; format: functional; details: 1 h
[13] = organism: Rattus norvegicus; assay: Protective activity was determined against Maximal Electroshock seizures(MES) in rat at 30 min; format: functional; details: 0.5 h
In short: as §1

[14] = organism: Mus musculus; assay: Protective activity was determined against Maximal Electroshock seizures(MES) in mouse at 120 min; format: functional; details: 2 h
In short: as §3

[15] = tested on: Mus musculus; assay: The compound was tested for Ataxia(ATAX) by the inverted screen test, after oral administration in mouse at 120 min; format: functional; details: 2 h
In short: as §2

Structure (SMILES) | MAD [1] [mg/kg] | minimal effective dose [2] [mg/kg] | further results
N#Cc1ccccc1NC(=O)Nc1ccncc1 | 100 | > 300 | –
O=C(Nc1ccncc1)Nc1ccccc1C(F)(F)F | 300 | 100 | –
O=C(Nc1ccncc1)Nc1ccccc1Br | >300 | 100 | –
Cc1ccc(NC(=O)Nc2ccncc2)cc1 | 100 | > 300 | –
Cc1cccc(Cl)c1NC(=O)Nc1c(C)cccc1Cl | >300 | > 300 | –
Cc1cccc(Cl)c1NC(=O)Nc1cccnc1 | 300 | 100 | –
Cc1cccc(C)c1NC(=O)Nc1ccc([N+](=O)[O-])cc1 | >300 | > 300 | –
O=C(Nc1ccccn1)Nc1c(Cl)cccc1Cl | 100 | > 300 | –
O=C(Nc1ccncc1)Nc1ccc(F)cc1 | 300 | 300 | –
O=C(Nc1ccncc1)Nc1ccc(Oc2ccccc2)cc1 | >300 | > 300 | –
Cc1cc(C)c(NC(=O)Nc2ccncc2)c(Cl)c1 | >300 | 100 | –
CCOC(=O)c1ccccc1NC(=O)Nc1ccncc1 | >300 | 300 | –
Cc1cccc(C)c1NC(=O)N1CCN(C)CC1 | 300 | 100 | –
Cc1cc(NC(=O)Nc2c(C)cccc2Cl)ccn1 | 100 | 30 | –
O=C(Nc1ccncc1)Nc1ccccc1[N+](=O)[O-] | >300 | 300 | –
CC(C)c1cccc(C(C)C)c1NC(=O)Nc1ccncc1 | >300 | > 300 | –
COc1ccccc1NC(=O)Nc1ccncc1 | >300 | 100 | –
CC(C)c1ccccc1NC(=O)Nc1ccncc1 | 300 | 100 | –
Cc1c(Cl)cccc1NC(=O)Nc1ccncc1 | >300 | > 300 | –

Structure (SMILES) | MAD [1] [mg/kg] | minimal effective dose [2] [mg/kg] | further results
CC(C)c1ccc(NC(=O)Nc2ccncc2)cc1 | >300 | > 300 | –
CC(=O)c1ccc(NC(=O)Nc2ccncc2)cc1 | >300 | > 300 | –
O=C(Nc1ccncc1)Nc1cccc(C(F)(F)F)c1 | >300 | > 300 | –
O=C(Nc1ccncc1)Nc1cccc([N+](=O)[O-])c1 | >300 | > 300 | –
O=C(Nc1ccncc1)Nc1c(Cl)cc(Cl)cc1Cl | 300 | 300 | –
O=C(Nc1ccncc1)Nc1ccc(Cl)cc1 | >300 | > 300 | –
Nc1ccc(NC(=O)Nc2ccncc2)cc1 | 300 | > 300 | –
O=C(Nc1ccncc1)Nc1ccccc1F | 100 | 100 | –
O=C(Nc1ccncc1)Nc1ccc(I)cc1 | >300 | > 300 | –
CCOC(=O)c1ccc(NC(=O)Nc2ccncc2)cc1 | >300 | > 300 | –
O=C(Nc1ccccc1)Nc1ccncc1 | 300 | 100 | –
Cc1cccc(C)c1NC(=O)Nc1ccccn1 | >300 | 300 | –
O=C(Nc1ccncc1)Nc1c(Cl)cccc1CO | 300 | > 300 | –
Cc1cccc(Cl)c1NC(N)=O | 300 | 100 | –
Cc1cccc(Cl)c1NC(=O)NCc1ccncc1 | >300 | > 300 | –
CN(C)c1ccccc1NC(=O)Nc1ccncc1 | 100 | 100 | –
O=C(Nc1ccncc1)Nc1ccccc1O | >300 | > 300 | –
Cc1ccccc1NC(=O)Nc1ccncc1 | >300 | 100 | –
O=C(Nc1ccncc1)Nc1c(Cl)cccc1Cl | >300 | 100 | ED50 [3]: 30 mg/kg; ED50 [4]: 293 mg/kg

Structure (SMILES) | MAD [1] [mg/kg] | minimal effective dose [2] [mg/kg] | further results
O=C(Nc1ccncc1)Nc1ccc(Cl)cc1Cl | >300 | > 300 | –
O=C(Nc1ccncc1)Nc1ccccc1Cl | >300 | 100 | –
Cc1cc(C)c(NC(=O)Nc2ccncc2)c(C)c1 | 300 | 30 | –
CC(C)NC(=O)Nc1ccncc1 | 300 | 300 | –
Cc1cccc(C)c1NC(=O)Nc1ccncc1 | 100 | 30 | ED50 [5]: 138 mg/kg; ED50 [6]: 21 mg/kg
O=C(Nc1ccncc1)Nc1ccccc1C(=O)O | >300 | > 300 | –
COc1cc(C)c(NC(=O)Nc2ccncc2)c(C)c1 | >300 | > 300 | –
O=C(Nc1ccncc1)Nc1c(Cl)cccc1C(F)(F)F | 300 | 100 | –
Cc1cccc(C)c1NC(=O)Nc1cccnc1 | 300 | 100 | –
Cc1cccc(NC(=O)Nc2ccncc2)c1 | >300 | > 300 | –
Cc1cccc(Cl)c1NC(=O)Nc1ccccn1 | >300 | 100 | –
CCc1cccc(CC)c1NC(=O)Nc1ccncc1 | 100 | 30 | –
Nc1ccccc1NC(=O)Nc1ccncc1 | >300 | > 300 | –
Cc1cccc(Cl)c1NC(=O)Nc1ccncc1 | 300 | 30 | ED50 [7]: 9.2 mg/kg; ED50 [8]: 251 mg/kg; ED50 [9]: 408 mg/kg; ED50 [10]: 210 mg/kg; ED50 [11]: 14 mg/kg; ED50 [12]: 46 mg/kg
O=C(Nc1cccnc1)Nc1c(Cl)cccc1Cl | 300 | > 300 | –
Cc1ccc(NC(=O)Nc2ccncc2)c(C)c1 | >300 | > 300 | –
O=C(Nc1ccncc1)Nc1ccccc1OCc1ccccc1 | 30 | > 300 | –
O=C(Nc1ccncc1)Nc1ccc([N+](=O)[O-])cc1 | >300 | > 300 | –
O=C1NC(=O)C(c2ccccc2)(c2ccccc2)N1 [PHENYTOIN] | – | – | ED50 [13]: 30 mg/kg; ED50 [9]: > 300 mg/kg; ED50 [14]: 8.3 mg/kg; ED50 [15]: 78 mg/kg
